Data taken from ChEMBL document CHEMBL3864132, “Free fatty acid receptor 1 (GPR40) agonists containing spirocyclic periphery inspired by LY2881835” (Bioorg Med Chem, 2016).
One block for each compound: values may come before it.

Legend:
[1] = target: T1, Free fatty acid receptor 1 (Homo sapiens, UniProt O14842); test: Agonist activity at human FFA1 receptor expressed in CHO cells assessed as induction of Ca2+ flux by fluo-8 dye based FLIPR assay; format: functional, cell-based
Procedure, shortened: (§1)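 CHO cells stably expressing human GPR40 seeded 24 h before assay, loaded 1 h with Fluo-8 calcium dye, read on FLIPR. Agonist response taken as maximum fluorescence change over baseline; concentration-response curves fitted for EC50. Efficacy expressed relative to GW9508 at 5 μM.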

[2] = target: T1, Free fatty acid receptor 1; test: Agonist activity at human FFA1 receptor expressed in CHO cells assessed as induction of Ca2+ flux by fluo-8 dye based FLIPR assay relative to GW9508; format: functional, cell-based; procedure, shortened: as §1
[3] = Protein binding in human plasma at 1 uM after 5 hrs by HPLC-MS/MS analysis; format: ADME, cell-free; details: read-out: PPB (converted)
Procedure, shortened: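 Equilibrium dialysis (12–14 kDa MWCO) of plasma spiked at 1 μM (1% solvent) against PBS pH 7.4, 5 h at 37°C with shaking, quadruplicates. Chambers matrix-matched, precipitated with acetonitrile and analysed by HPLC-MS/MS. Bound % = (1 − buffer/plasma peak area) × 100; recovery checked against undialyzed spiked plasma.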

[4] = Kinetic aqueous solubility of the compound in PBS buffer […] at pH 7.4 after 2 hrs by UV-Visible spectrophotometric analysis; format: physicochemical; details: read-out: Kinetic_solubility
Procedure, shortened: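 Equilibrated 2 h at 25°C with shaking, then filtered. Filtrates read by UV-Vis scan against 0–400 μM calibration curves in methanol/PBS.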

[5] = Half life in BALB/c mouse liver microsomes at 2 uM by HPLC-MS analysis; format: ADME
Procedure, shortened: (§2)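 Pooled liver microsomes from male BALB/c mice at 0.42 mg protein/ml in 100 mM potassium phosphate pH 7.4 with MgCl2, NADPH and a G6P/G6PDH regenerating system. Compound 2 μM (1.6% solvent), 37°C, five time points over 40 min, duplicates. Quenched in acetonitrile, analysed by HPLC-MS/MS. kel from ln(AUC) versus time; T1/2 = 0.693/kel; CLint scaled to incubation volume per mg microsomes.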

[6] = Intrinsic clearance in BALB/c mouse liver microsomes at 2 uM up to 40 mins by HPLC-MS analysis; format: ADME; procedure, shortened: as §2
[7] = target: T2, Free fatty acid receptor 2 (Homo sapiens, UniProt O15552); test: Agonist activity at human FFA2 receptor expressed in CHO cells assessed as induction of Ca2+ flux by fluo-8 dye based FLIPR assay; format: functional, cell-based
T2 sequence (O15552 whole entry): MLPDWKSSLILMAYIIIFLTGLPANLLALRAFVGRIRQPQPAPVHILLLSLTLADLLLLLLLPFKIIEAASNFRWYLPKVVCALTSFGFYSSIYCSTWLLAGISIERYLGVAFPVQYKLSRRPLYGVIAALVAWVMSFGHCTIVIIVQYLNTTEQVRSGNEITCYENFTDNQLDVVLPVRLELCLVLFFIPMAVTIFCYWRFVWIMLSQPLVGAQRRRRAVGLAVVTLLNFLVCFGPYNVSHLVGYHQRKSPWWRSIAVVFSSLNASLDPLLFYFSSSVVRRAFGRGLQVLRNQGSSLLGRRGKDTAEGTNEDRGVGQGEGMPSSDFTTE
Procedure, shortened: (§3)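 CHO lines stably expressing the respective receptor (GPR43, GPR41 or GPR120) used for specificity screening. Cells loaded 1 h with Fluo-8 calcium dye and read by FLIPR; maximum fluorescence change over baseline taken as agonist response.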

[8] = target: T3, Free fatty acid receptor 4 (Homo sapiens, UniProt Q5NUL3); test: Agonist activity at human FFA4 receptor expressed in CHO cells assessed as induction of Ca2+ flux by fluo-8 dye based FLIPR assay; format: functional, cell-based; procedure, shortened: as §3
T3 sequence (Q5NUL3 whole entry): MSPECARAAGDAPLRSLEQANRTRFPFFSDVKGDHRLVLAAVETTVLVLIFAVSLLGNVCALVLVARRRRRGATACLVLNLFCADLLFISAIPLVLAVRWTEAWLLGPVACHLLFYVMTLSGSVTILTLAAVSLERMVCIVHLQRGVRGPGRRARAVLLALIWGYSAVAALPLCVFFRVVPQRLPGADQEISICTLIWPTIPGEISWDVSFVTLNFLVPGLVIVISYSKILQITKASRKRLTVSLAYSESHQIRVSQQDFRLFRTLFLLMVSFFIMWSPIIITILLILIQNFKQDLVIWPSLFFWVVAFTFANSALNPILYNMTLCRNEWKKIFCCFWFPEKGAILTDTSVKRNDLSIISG

[9] = target: T4, Free fatty acid receptor 3 (Homo sapiens, UniProt O14843); test: Agonist activity at human FFA3 receptor expressed in CHO cells assessed as induction of Ca2+ flux by fluo-8 dye based FLIPR assay; format: functional, cell-based; procedure, shortened: as §3
T4 sequence (O14843 whole entry): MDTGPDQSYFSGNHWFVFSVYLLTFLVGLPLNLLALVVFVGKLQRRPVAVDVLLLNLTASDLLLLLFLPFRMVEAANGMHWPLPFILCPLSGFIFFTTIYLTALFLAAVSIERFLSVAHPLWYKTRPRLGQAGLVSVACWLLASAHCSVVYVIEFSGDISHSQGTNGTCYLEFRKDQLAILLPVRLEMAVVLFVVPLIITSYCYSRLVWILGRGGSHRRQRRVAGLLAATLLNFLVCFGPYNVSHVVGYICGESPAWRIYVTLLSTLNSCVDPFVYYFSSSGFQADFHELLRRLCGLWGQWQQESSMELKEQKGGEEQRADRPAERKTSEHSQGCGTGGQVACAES

[10] = Apparent permeability from apical to basolateral side in human Caco2 cells at 10 uM by HPLC-MS analysis; format: ADME, cell-based; details: Caco-2
Procedure, shortened: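 Apical-to-basolateral transport across Caco-2 monolayers, integrity checked by TEER in every well. Compound at 10 μM, acceptor concentrations by HPLC-MS. Papp = (VA/(area × time)) × ([drug]acc/[drug]initial,donor), insert area 0.31 cm², in 10^-6 cm/s. Mean of n = 2.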

[11] = Observed AUC infinity in JAXC57BL/6J mouse at 10 mg/kg, iv through bolus administration measured after 10 to 240 mins by HPLC-MS analysis; format: ADME, organism-based; parameters: dose 10 mg/kg, route intravenous, time infinity; details: C57BL/6J, in vivo
Procedure, shortened: (§4)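 Male C57BL/6J mice given 10 mg/kg as tail-vein bolus in 10% β-cyclodextrin (5 ml/kg). Plasma by cardiac puncture at 10, 30, 60, 120 and 240 min (n=5 per time point), stored at -70°C. Levels by HPLC-MS/MS; parameters from group data by linear trapezoidal rule.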

[12] = Cmax in JAXC57BL/6J mouse at 10 mg/kg, po administered through plastic gavage as single dose measured up to 240 mins by HPLC-MS analysis; format: ADME, organism-based; parameters: dose 10 mg/kg, route oral; details: C57BL/6J, in vivo
Procedure, shortened: (§5)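 Male C57BL/6J mice dosed orally by gavage, 10 mg/kg single dose in 10% β-cyclodextrin (5 ml/kg). Plasma sampled at 30, 60, 120, 240 and 360 min (n=5 per time point), with 360 min excluded from calculations. HPLC-MS/MS quantitation; Cmax, Tmax and AUC from group data by linear trapezoidal rule.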

[13] = Tmax in JAXC57BL/6J mouse at 10 mg/kg, iv through bolus administration measured after 10 to 240 mins by HPLC-MS analysis; format: ADME, organism-based; details: C57BL/6J, in vivo; procedure, shortened: as §4
[14] = Tmax in JAXC57BL/6J mouse at 10 mg/kg, po administered through plastic gavage as single dose by HPLC-MS analysis; format: ADME, organism-based; details: C57BL/6J, in vivo; procedure, shortened: as §5
[15] = Oral bioavailability in JAXC57BL/6J mouse at 10 mg/kg administered through plastic gavage as single dose measured up to 240 mins by HPLC-MS analysis; format: ADME, organism-based; details: C57BL/6J, in vivo
Procedure, shortened: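 F = AUC0-∞ oral / AUC0-∞ i.v. × 100%, from male C57BL/6J mice given 10 mg/kg in 10% β-cyclodextrin by gavage or tail-vein bolus. n=5 per time point; plasma drug by HPLC-MS/MS.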

[16] = Cmax in JAXC57BL/6J mouse at 10 mg/kg, iv through bolus administration measured after 10 to 240 mins by HPLC-MS analysis; format: ADME, organism-based; parameters: dose 10 mg/kg, route intravenous; details: C57BL/6J, in vivo; procedure, shortened: as §4
[17] = Observed AUC infinity in JAXC57BL/6J mouse at 10 mg/kg, po administered through plastic gavage as single dose measured up to 240 mins by HPLC-MS analysis; format: ADME, organism-based; parameters: dose 10 mg/kg, time infinity, route oral; details: C57BL/6J, in vivo; procedure, shortened: as §5
[18] = target: T1, Free fatty acid receptor 1; test: Agonist activity at FFA1 receptor (unknown origin)
Procedure, shortened: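 Read-out on FLIPR as maximum fluorescence change over baseline. Dose-response testing gave EC50 from curve fitting. Efficacy is expressed as % of GW9508 reference agonist used at 5 μM.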

T1 sequence (O14842 whole entry): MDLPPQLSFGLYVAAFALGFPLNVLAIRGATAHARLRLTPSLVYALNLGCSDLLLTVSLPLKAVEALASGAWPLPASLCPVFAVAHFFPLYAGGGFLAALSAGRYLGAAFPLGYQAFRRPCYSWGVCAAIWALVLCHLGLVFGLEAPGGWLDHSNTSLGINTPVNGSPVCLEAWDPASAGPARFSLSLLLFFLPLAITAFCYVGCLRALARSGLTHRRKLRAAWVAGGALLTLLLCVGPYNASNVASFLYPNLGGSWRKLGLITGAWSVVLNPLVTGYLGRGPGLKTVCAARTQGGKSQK

Structure (SMILES): CC1CCOC2(CCN(Cc3ccc(COc4ccc(CCC(=O)O)cc4)cc3)CC2)C1 (stereo not drawn)
EC50 [1]: > 20 µM

Structure (SMILES): O=C(O)CCc1ccc(OCc2ccc(CN3CCC4(CCCCO4)CC3)cc2)cc1
EC50 [1]: > 20 µM

Structure (SMILES): O=C(O)CCc1ccc(OCc2ccc(CN3CCC4(CC3)CC(Cc3nc(C5CC5)no3)CCO4)cc2)cc1 (stereo not drawn)
Emax [2]: 53% | EC50 [1]: 4.54 µM

Structure (SMILES): COCCc1noc(CC2CCOC3(CCN(Cc4ccc(COc5ccc(CCC(=O)O)cc5)cc4)CC3)C2)n1 (stereo not drawn)
EC50 [1]: > 20 µM

Structure (SMILES): CC#C[C@@H](CC(=O)O)c1ccc(OCc2ccc(CN3CCC4(C=Cc5ccccc54)CC3)cc2)cc1 [LY2881835]
EC50 [18]: 0.233 µM

Next, values leading:

Emax [2]: 98% | EC50 [1]: 1.3 µM
Structure (SMILES): O=C(O)CCc1ccc(OCc2ccc(CN3CCC4(CC3)CC(OCc3cccc(F)c3)CCO4)cc2)cc1 (stereo not drawn)

fraction unbound at 5 h, 1 µM [3]: 0.012 | solubility kinetic at 2 h [4]: 151 µM | half-life at 2 µM [5]: 8.5 min | CLint at 40 min, 2 µM [6]: 196 µL/min/mg | EC50 [7]: > 10 µM | EC50 [8]: > 10 µM | Emax [2]: 93% | EC50 [9]: > 10 µM | EC50 [1]: 0.055 µM | Papp A→B at 10 µM [10]: 12 ×10⁻⁶ cm/s
Structure (SMILES): Cl.O=C(O)CCc1ccc(OCc2ccc(CN3CCC4(CC3)CC(Cc3ccccc3)CCO4)cc2)cc1 (stereo not drawn)

Emax [2]: 74% | EC50 [1]: 1.27 µM
Structure (SMILES): O=C(O)CCc1ccc(OCc2ccc(CN3CCC4(CC3)CC(Cc3ccc(C(F)(F)F)cc3)CCO4)cc2)cc1 (stereo not drawn)

fraction unbound at 5 h, 1 µM [3]: 0.017 | AUC(0-inf) [11]: 1790 ng·h/mL | Cmax [12]: 226 ng/mL | Tmax [13]: 10 min | solubility kinetic at 2 h [4]: 143 µM | half-life at 2 µM [5]: 23.4 min | CLint at 40 min, 2 µM [6]: 71.3 µL/min/mg | EC50 [7]: > 10 µM | EC50 [8]: > 10 µM | Tmax [14]: 30 min | Emax [2]: 88% | EC50 [9]: > 10 µM | EC50 [1]: 0.41 µM | bioavailability [15]: 10.3% | Cmax [16]: 2770 ng/mL | AUC(0-inf) [17]: 184 ng·h/mL | Papp A→B at 10 µM [10]: 8.7 ×10⁻⁶ cm/s
Structure (SMILES): Cl.O=C(O)CCc1ccc(OCc2ccc(CN3CCC4(CC3)CC(Cc3ccc(F)cc3)CCO4)cc2)cc1 (stereo not drawn)

EC50 [1]: > 20 µM
Structure (SMILES): O=C(O)CCc1ccc(OCc2ccc(CN3CCC4(CC3)CC(OCc3ccc(C(F)(F)F)cc3)CCO4)cc2)cc1 (stereo not drawn)

fraction unbound at 5 h, 1 µM [3]: 0.002 | solubility kinetic at 2 h [4]: 69 µM | half-life at 2 µM [5]: 9.6 min | CLint at 40 min, 2 µM [6]: 173 µL/min/mg | EC50 [7]: > 10 µM | EC50 [8]: > 10 µM | Emax [2]: 74% | EC50 [9]: > 10 µM | EC50 [1]: 0.077 µM | Papp A→B at 10 µM [10]: 10.4 ×10⁻⁶ cm/s
Structure (SMILES): Cc1ccc(CC2CCOC3(CCN(Cc4ccc(COc5ccc(CCC(=O)O)cc5)cc4)CC3)C2)cc1.Cl (stereo not drawn)
